Source: ChEMBL document CHEMBL2029200, “Discovery of a novel melanin concentrating hormone receptor 1 (MCHR1) antagonist with reduced hERG inhibition” (Bioorg Med Chem Lett, 2012)
Calls of active or inactive are those of the source. No cut-off for these calls is given here.

Legend:
Mus musculus [1] = assay: Antiobesity activity in high fat diet-fed C57BL/6 mouse expressing wild type MCHR1 gene assessed as reduction in body weight at 100 mg/kg, po daily measured for 34 weeks relative to control; format: functional; set-up: scale not given: the % may be the effect or the level left
Summary of the method: (§1)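 Wild-type and MCHR1-knockout female C57BL/6 mice given compound mixed into a 60% kCal fat high-fat diet. Body weight gain at study end compared with vehicle.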

[2] = target: Melanin-concentrating hormone receptor 1 (Homo sapiens, UniProt Q99705); assay: Displacement of [125I]-MCH from MCHR1 after 2 hrs by scintillation counting
Summary of the method: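 Competition binding on MCHR1 membrane preparation with 125I-MCH tracer. Compound diluted in 50 mM Tris pH 7.4, 10 mM MgCl2, 2.5 mM EDTA, 0.2% BSA. Incubation 2 h at 37 °C with shaking. Bound and free ligand separated by vacuum filtration through BSA-pretreated filter plates. Filters washed 4 times in Hepes/NaCl/BSA buffer, then counted by scintillation.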

[3] = target: Voltage-gated inwardly rectifying potassium channel KCNH2 (Homo sapiens, UniProt Q12809); assay: Inhibition of human Erg expressed in HEK293 cells assessed as rubidium efflux after 4 hrs by atomic absorbance spectrometric analysis
Mus musculus [4] = assay: Antiobesity activity in high fat diet-fed C57BL/6 mouse assessed as reduction in body weight at 3 mg/kg, po daily measured up to day 137 relative to control; format: functional, organism-based; set-up: dose 3 mg/kg
Mus musculus [5] = assay: Antiobesity activity in high fat diet-fed C57BL/6 mouse assessed as reduction in body weight at 10 mg/kg, po daily measured up to day 137 relative to control; format: functional, organism-based; set-up: dose 10 mg/kg
Summary of the method: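 Male/female unspecified C57BL/6 mice weaned at 4–5 weeks and kept on high-fat diet for over 24 weeks before dosing. Body weight followed for 137 days against vehicle.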

Mus musculus [6] = assay: Antiobesity activity in high fat diet-fed C57BL/6 mouse assessed as reduction in food intake at 3 to 10 mg/kg, po daily measured up to day 137 relative to control; format: functional, organism-based
Mus musculus [7] = assay: Antiobesity activity in high fat diet-fed MCHR1-knockout C57BL/6 mouse assessed as reduction in body weight at 100 mg/kg, po daily measured for 34 weeks relative to control; format: functional, organism-based; set-up: dose 100 mg/kg; summary of the method: as §1

Sequence of Voltage-gated inwardly rectifying potassium channel KCNH2 (Q12809 whole entry): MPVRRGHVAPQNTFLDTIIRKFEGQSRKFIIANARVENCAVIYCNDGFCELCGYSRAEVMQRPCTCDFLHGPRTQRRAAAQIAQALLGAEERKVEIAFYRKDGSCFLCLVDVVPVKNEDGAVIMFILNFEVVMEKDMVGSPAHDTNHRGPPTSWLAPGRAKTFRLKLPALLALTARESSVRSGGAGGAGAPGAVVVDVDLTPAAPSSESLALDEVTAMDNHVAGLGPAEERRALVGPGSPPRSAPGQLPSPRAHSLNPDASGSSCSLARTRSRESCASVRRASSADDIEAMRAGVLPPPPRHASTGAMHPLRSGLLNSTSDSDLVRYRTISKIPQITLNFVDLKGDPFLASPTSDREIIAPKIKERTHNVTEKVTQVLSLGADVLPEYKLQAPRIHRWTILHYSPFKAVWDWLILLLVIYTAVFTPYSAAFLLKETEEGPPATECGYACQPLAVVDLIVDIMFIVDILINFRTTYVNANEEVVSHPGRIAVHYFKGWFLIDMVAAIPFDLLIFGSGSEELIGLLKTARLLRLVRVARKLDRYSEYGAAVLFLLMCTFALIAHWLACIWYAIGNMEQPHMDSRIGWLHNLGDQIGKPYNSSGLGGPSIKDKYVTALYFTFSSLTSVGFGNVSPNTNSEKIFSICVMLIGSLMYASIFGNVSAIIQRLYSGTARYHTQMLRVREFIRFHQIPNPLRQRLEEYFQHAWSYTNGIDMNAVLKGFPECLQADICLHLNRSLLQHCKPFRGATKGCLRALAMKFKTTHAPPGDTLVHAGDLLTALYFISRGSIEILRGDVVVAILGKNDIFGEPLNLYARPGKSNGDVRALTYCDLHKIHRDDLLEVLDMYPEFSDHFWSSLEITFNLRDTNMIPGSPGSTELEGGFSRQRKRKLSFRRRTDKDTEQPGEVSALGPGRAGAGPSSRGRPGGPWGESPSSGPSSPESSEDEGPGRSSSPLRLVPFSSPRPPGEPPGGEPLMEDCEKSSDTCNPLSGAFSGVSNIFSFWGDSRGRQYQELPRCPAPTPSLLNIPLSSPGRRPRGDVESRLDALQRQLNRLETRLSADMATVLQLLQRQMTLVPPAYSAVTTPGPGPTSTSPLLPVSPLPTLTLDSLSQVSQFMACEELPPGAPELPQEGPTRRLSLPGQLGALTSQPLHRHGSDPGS
Sequence of Melanin-concentrating hormone receptor 1 (Q99705 whole entry): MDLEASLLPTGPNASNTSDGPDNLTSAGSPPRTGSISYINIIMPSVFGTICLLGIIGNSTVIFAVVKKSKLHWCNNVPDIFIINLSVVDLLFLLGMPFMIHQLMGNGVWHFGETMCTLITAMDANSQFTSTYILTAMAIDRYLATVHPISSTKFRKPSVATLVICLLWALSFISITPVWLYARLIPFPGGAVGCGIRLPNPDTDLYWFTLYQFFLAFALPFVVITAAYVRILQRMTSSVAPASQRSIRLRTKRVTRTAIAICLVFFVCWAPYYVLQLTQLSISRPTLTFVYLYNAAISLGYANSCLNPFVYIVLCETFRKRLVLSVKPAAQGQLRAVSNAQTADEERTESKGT

## C[C@H]1c2c([nH]c3ccc(C(F)(F)F)cc23)C[C@H]2CCN(CCC3(C(=O)O)CCCCC3)C[C@@H]21.Cl
Mus musculus [1]
  Activity: 33%

## C[C@H]1c2c([nH]c3ccc(C(F)(F)F)cc23)C[C@H]2CCN(CCCC3(C(=O)O)CCOCC3)C[C@@H]21
[2]
  IC50: 40 nM
[3]
  IC50: 300 nM

## C[C@H]1c2c([nH]c3ccc(C(F)(F)F)cc23)C[C@H]2CCN(CCCC3CCOCC3)C[C@@H]21
[3]
  IC50: 30 nM

## C[C@H]1c2c([nH]c3ccc(C(F)(F)F)cc23)C[C@H]2CCN(CCC3(C(=O)O)CCCCC3)C[C@@H]21
Mus musculus [4]
  Activity: Active
Mus musculus [5]
  Activity: Active
Mus musculus [6]
  Activity: Active
Mus musculus [7]
  Activity: inactive
